Experimental data taken from ChEMBL document CHEMBL1121543, “Synthesis of selenium-75 labeled tertiary diamines: new brain imaging agents” (J Med Chem, 1980).

Legend:
Rattus norvegicus [1] = experiment: Organ distribution in rat liver 2 hr after intravenous injection; format: ADME, organism-based; details: in vivo
Method in brief: (§1)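 Male Sprague-Dawley rats (220-300 g) given 0.2 mL Se-75 labeled compound (0.5-2.0 μCi) iv via femoral vein under light ether anesthesia; killed under ether by heart removal at set times; organs excised and counted in a well counter. Percent dose per organ from comparison with diluted aliquots of injected dose; blood and muscle totals assume 7% and 40% of body weight. Average of two or three rats, with range.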

Rattus norvegicus [2] = experiment: Organ distribution in rat lung 2 hr after intravenous injection; format: ADME, organism-based; details: in vivo; method in brief: as §1
Rattus norvegicus [3] = experiment: Organ distribution in rat lung 2 minutes after intravenous injection; format: ADME, organism-based; details: in vivo; method in brief: as §1
Rattus norvegicus [4] = experiment: Organ distribution in rat blood 2 minutes after intravenous injection; format: ADME, organism-based; details: in vivo; method in brief: as §1
Rattus norvegicus [5] = experiment: Organ distribution in rat lung 30 minutes after intravenous injection; format: ADME, organism-based; details: in vivo, 0.5 h; method in brief: as §1
Rattus norvegicus [6] = experiment: Organ distribution in rat muscle 30 minutes after intravenous injection; format: ADME, organism-based, Muscle tissue; details: in vivo, 0.5 h; method in brief: as §1
Rattus norvegicus [7] = experiment: Organ distribution in rat brain 2 minutes after intravenous injection; format: ADME, organism-based; details: in vivo; method in brief: as §1
Rattus norvegicus [8] = experiment: Organ distribution in rat kidney 2 hr after intravenous injection; format: ADME, organism-based; details: in vivo; method in brief: as §1
Rattus norvegicus [9] = experiment: Organ distribution in rat blood 30 minutes after intravenous injection; format: ADME, organism-based; details: in vivo, 0.5 h; method in brief: as §1
Rattus norvegicus [10] = experiment: Organ distribution in rat liver 2 minutes after intravenous injection; format: ADME, organism-based; details: in vivo; method in brief: as §1
Rattus norvegicus [11] = experiment: Organ distribution in rat heart 2 hr after intravenous injection; format: ADME, organism-based; details: in vivo; method in brief: as §1
Rattus norvegicus [12] = experiment: Organ distribution in rat heart 30 minutes after intravenous injection; format: ADME, organism-based; details: in vivo, 0.5 h; method in brief: as §1
Rattus norvegicus [13] = experiment: Organ distribution in rat muscle 2 hr after intravenous injection; format: ADME, organism-based, Muscle tissue; details: in vivo; method in brief: as §1
Rattus norvegicus [14] = experiment: Organ distribution in rat muscle 2 minutes after intravenous injection; format: ADME, organism-based, Muscle tissue; details: in vivo; method in brief: as §1
Rattus norvegicus [15] = experiment: Organ distribution in rat liver 30 minutes after intravenous injection; format: ADME, organism-based; details: in vivo, 0.5 h; method in brief: as §1
Rattus norvegicus [16] = experiment: Organ distribution in rat blood 2 hr after intravenous injection; format: ADME, organism-based; details: in vivo; method in brief: as §1
Rattus norvegicus [17] = experiment: Organ distribution in rat heart 2 minutes after intravenous injection; format: ADME, organism-based; details: in vivo; method in brief: as §1
Rattus norvegicus [18] = experiment: Organ distribution in rat kidney 2 minutes after intravenous injection; format: ADME, organism-based; details: in vivo; method in brief: as §1
Rattus norvegicus [19] = experiment: Organ distribution in rat kidney 30 minutes after intravenous injection; format: ADME, organism-based; details: in vivo, 0.5 h; method in brief: as §1
Rattus norvegicus [20] = experiment: Organ distribution in rat brain 30 minutes after intravenous injection; format: ADME, organism-based; details: in vivo, 0.5 h; method in brief: as §1
Rattus norvegicus [21] = experiment: Organ distribution in rat brain 2 hr after intravenous injection; format: ADME, organism-based; details: in vivo; method in brief: as §1
Rattus norvegicus [22] = experiment: Organ distribution in rat blood 30 min after intravenous injection; format: ADME, organism-based; details: in vivo, 0.5 h; method in brief: as §1

Compound | Dose/organ (Rattus norvegicus [1]) [%] | Dose/organ (Rattus norvegicus [2]) [%] | Dose/organ (Rattus norvegicus [3]) [%] | Dose/organ (Rattus norvegicus [4]) [%] | Dose/organ (Rattus norvegicus [5]) [%] | Dose/organ (Rattus norvegicus [6]) [%] | Dose/organ (Rattus norvegicus [7]) [%] | Dose/organ (Rattus norvegicus [8]) [%] | Dose/organ (Rattus norvegicus [9]) [%] | Dose/organ (Rattus norvegicus [10]) [%] | Dose/organ (Rattus norvegicus [11]) [%] | Dose/organ (Rattus norvegicus [12]) [%] | Dose/organ (Rattus norvegicus [13]) [%] | Dose/organ (Rattus norvegicus [14]) [%] | Dose/organ (Rattus norvegicus [15]) [%] | Dose/organ (Rattus norvegicus [16]) [%] | Dose/organ (Rattus norvegicus [17]) [%] | Dose/organ (Rattus norvegicus [19]) [%] | Dose/organ (Rattus norvegicus [20]) [%] | Dose/organ (Rattus norvegicus [21]) [%] | other results
C1CCN(CC[Se]CCN2CCCCC2)CC1 | 15.9 | 0.85 | 20 | 4.58 | 2.83 | 13.4 | 1.09 | 2.89 | 0.87 | 12 | 0.19 | 0.89 | 12 | 7.39 | 14.3 | 0.65 | 3.04 | 9.21 | 1.49 | 1.63 | Dose/organ (Rattus norvegicus [18]): 7.14%
C1CN(CC[Se]CCN2CCOCC2)CCO1 | 21.7 | 0.94 | 2.77 | 3.13 | 1.79 | 14.4 | 3.19 | 3.42 | 2.82 | 18.3 | 0.18 | 0.22 | 17.7 | 10.5 | 23.2 | 2.46 | 0.45 | 4.03 | 1.53 | 0.56 | Dose/organ (Rattus norvegicus [18]): 9.89%
CC(C)N(CC[Se]CCN(C(C)C)C(C)C)C(C)C | 13.1 | 1.11 | 11.2 | 2.96 | 3.44 | 14.2 | 0.25 | 2.28 | 1.17 | 11.9 | 0.3 | 0.55 | 15 | 9.88 | 16 | 1.04 | 2.35 | 6.19 | 0.33 | 0.35 | Dose/organ (Rattus norvegicus [18]): 11.4%
CN(C)CC[Se]CCN(C)C | 12.2 | 4.74 | 11.36 | 2.82 | 5.77 | 11.8 | 0.49 | 3.92 |  | 12.82 | 0.54 | 0.81 | 15.2 | 14.1 | 15.1 | 0.53 | 2.21 | 5.6 | 0.49 | 0.71 | Dose/organ (Rattus norvegicus [22]): 0.74%; Dose/organ (Rattus norvegicus [18]): 9.46%
C[N+](C)(C)CC[Se]CC[N+](C)(C)C | 3.04 | 0.2 |  |  | 0.63 | 9.52 |  | 2.75 | 5.16 |  | 0.05 | 0.15 | 5.48 |  | 5.74 | 0.36 |  | 6.01 | 0.06 | 0.06 | 
